Experiment [1] is described as follows: Visual cytotoxicity was scored on HFF cells at time of HCMV plaque enumeration; >100 indicates IC50 greater than the noted (highest) concentration tested. Format: functional, cell-based. To be noted: Homo sapiens. A digest of the protocol:
(§1)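 Stationary HFF cells, not affected by virus, inspected microscopically for cytotoxicity at the time of plaque counting in the 7-day, 37 °C HCMV plaque assay. Drug was in growth medium. IC50 estimated from regression of % inhibition against log concentration.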

For experiment [2], the system named is KB. Kind of experiment: Inhibition of KB cell growth was determined; >100 indicates IC50 greater than the noted(highest) concentration tested. Format: functional, cell-based. To be noted: Homo sapiens. A digest of the protocol:
(§2)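 KB cells seeded at 3000-5000 per well and incubated overnight. Compound added in quadruplicate at six to eight concentrations, then 48 h at 37 °C in CO2, covering about two population doublings. Cells fixed in 95% ethanol, stained with 0.1% crystal violet, dye eluted with acidified ethanol, read at 570 nm. IC50 by linear regression against log concentration.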

The test system of experiment [3] is Human betaherpesvirus 5. Kind of experiment: Antiviral activity against HCMV using plaque reduction assay; >100 indicates IC50 greater than the noted(highest) concentration tested. Format: functional, organism-based. The gist of the method:
(§3)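 HFF cells in 24-well dishes infected with about 100 pfu HCMV (Towne strain) per cm2 cell sheet. After adsorption, drug in growth medium added to duplicate wells at four to eight concentrations. Incubated 7 days at 37 °C, then fixed and stained with crystal violet, and plaques counted microscopically. IC50 from linear regression of % plaque reduction versus log concentration. Means of 2–5 experiments.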

For experiment [4], the system named is Human alphaherpesvirus 1. Kind of experiment: Antiviral activity against HSV-1 using ELISA assay; >100 indicates IC50 greater than the noted (highest) concentration tested. The experiment is classed as functional, organism-based. The gist of the method: (§4)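 BSC-1 cells seeded at 10000 per well in MEM(E) with 10% calf serum and incubated overnight. Drug added in quadruplicate with HSV-1 (KOS) at 100 pfu/well, then 3 days at 37 °C. Detection used HRP-conjugated rabbit anti-HSV-1 antibody with TMB substrate, read at 450 and 570 nm. IC50 from regression of % absorbance reduction versus log concentration.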
On the technique in general: An ELISA detects its analyte on a solid surface through an enzyme-linked reagent.

The test system of experiment [5] is Human betaherpesvirus 5. As to the kind of experiment: Antiviral activity against HCMV using plaque reduction assay; >100 indicates IC50 greater than the noted (highest) concentration tested. Format: functional, organism-based. The gist of the method:
as §3
(In general: Plaque reduction counts the foci of infection that form in a cell layer.)

A short description of experiment [6]: Visual cytotoxicity was scored on HFF cells at time of HCMV plaque enumeration; >100 indicates IC50 greater than the noted(highest) concentration tested. To be noted: Homo sapiens. The experiment is classed as functional, cell-based. The gist of the method:
as §1

The subject of experiment [7] is Human betaherpesvirus 5. Kind of experiment: Antiviral activity against HCMV using plaque reduction assay. Format: functional, organism-based. The gist of the method:
as §3

In experiment [8] the test system is Human alphaherpesvirus 1. As to the kind of experiment: Antiviral activity against HSV-1 using ELISA assay. Format: functional, organism-based. The gist of the method:
as §4

Experiment [9] can be described thus: Visual cytotoxicity was scored on HFF cells at time of HCMV plaque enumeration. Format: functional, cell-based. The following applies: Homo sapiens. The gist of the method:
as §1

Experiment [10] concerns KB. Kind of experiment: Inhibition of KB cell growth was determined. The experiment is classed as functional, cell-based. To be noted: Homo sapiens. A digest of the protocol: as §2

Molecules are shown by their SMILES. Some results are limits rather than exact numbers.

By IC50 is commonly meant the concentration at which inhibition is half-maximal. A high value points to lower potency.

Take `O[C@@H]1[C@H](O)CO[C@@H]1c1c(Cl)nc2ccc(Cl)cn12`: the half-inhibitory concentration (IC50) in experiment [1], in [2], in experiment [3] and in [4] was > 100 µM each time.
As for `O[C@@H]1[C@H](O)CO[C@@H]1c1c(Cl)nc2cc(Cl)c(Cl)cn12`, the half-inhibitory concentration (IC50) in experiment [3] and in experiment [4] was > 100 µM throughout.
Consider `O[C@@H]1C(c2c(Cl)nc3cc(Cl)c(Cl)cn23)OC[C@@H]1O` (some centres not stated), for which the half-inhibitory concentration (IC50) in [1], in experiment [2], in [5] and in experiment [4] was > 100 µM throughout.
On to `O[C@@H]1COC(c2c(Cl)nc3ccc(Cl)cn23)[C@@H]1O` (single isomer, unassigned), for which the IC50 in [2], in experiment [3], in experiment [6] and in experiment [4] was > 100 µM each time.
Regarding `O[C@@H]1[C@H](O)CO[C@@H]1c1c(Cl)nc2cc(Cl)c(Cl)cn12` (stereo in doubt; 15a), the IC50 in experiment [1] was > 100 µM; in experiment [2], > 100 µM; in [7], 8 µM; in experiment [8], 24 µM.
On to `O[C@@H]1[C@H](O)CO[C@@H]1c1c(Cl)nc2cc(Cl)c(Cl)cn12` (stereo in doubt; 20), for which the IC50 stood at 100 µM in [9], 2.9 µM in experiment [7], 68 µM in experiment [10] and 14 µM in experiment [8] (Human alphaherpesvirus 1).

For the origin of these results see ChEMBL document CHEMBL1136759, “Synthesis and antiviral activity of novel erythrofuranosyl imidazo[1,2-a]pyridine C-nucleosides constructed via palladium coupling of iodoimidazo[1,2-a]pyridines and dihydrofuran” (J Med Chem, 2003).
